Laboratory results reported in ChEMBL document CHEMBL1125740, “Heterocyclic quinones. 17. A new in vivo active antineoplastic drug: 6,7-bis(1-aziridinyl)-4-[[3-(N,N-dimethylamino)propyl]amino]-5,8- quinazolinedione” (J Med Chem, 1991).
Where “and” joins values, the source holds several entries; their conditions need not be identical. Equal values may be shown once.

Legend:
[1] = test system: B16; test: Compound was evaluated in vivo for antitumor activity against B16 melanoma after injecting the compound intravenously for total dose; type: functional, Mus musculus
[2] = test system: B16; test: Compound was evaluated in vivo for antitumor activity against B16 melanoma 2 after injecting the compound intravenously median tumor burden; type: functional, Mus musculus
[3] = test system: B16; test: Compound was evaluated in vivo for antitumor activity against B16 melanoma 1 after injecting the compound intravenously for median tumor burden; type: functional, Mus musculus
[4] = Compound was evaluated in vivo for antitumor activity against Glasgow osteogenic sarcoma after injecting the compound intravenously for change in body weight.; type: functional, Mus musculus
Summary of the method: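 Glasgow osteogenic sarcoma in C57Bl/6-derived hosts: 30-60 mg fragments implanted sc by trocar on day 0. Drug given iv on days 3, 6 and 9, 7 mice per group. Tumors measured by caliper. Median tumor burden recorded on day 10. Body weight change per mouse recorded at nadir. Toxicity-related deaths counted.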

[5] = Compound was evaluated in vivo for antitumor activity against Glasgow osteogenic sarcoma after injecting the compound intravenously for percent T/C (value in parentheses indicates the day of evaluation); type: functional, Mus musculus
[6] = test system: L1210; test: Inhibitory activity against L1210 cell growth; type: functional, cell-based; details: Mus musculus
Summary of the method: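 L1210 cells were grown in RPMI 1640 with 2 mM glutamine and 20% heat-inactivated horse serum at 37 °C under 5% CO2. Drug was added in DMSO (0.5% final) to exponential cells seeded at 0.8×10^5 cells/mL. Coulter counts were done in triplicate at 48 h. IC50 was taken from a regression of probit % growth inhibition against log dose, from one experiment.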

[7] = test system: M5076; test: Compound was evaluated in vivo for antitumor activity against M5076 after injecting the compound intravenously for percent T/C; type: functional, Mus musculus
[8] = test system: M5076; test: Compound was evaluated in vivo for antitumor activity against M5076 after injecting the compound intravenously for toxicity related death.; type: functional, Mus musculus
[9] = test system: L1210; test: Compound was evaluated in vivo for antitumor activity after intraperitoneal administration against L1210(935) for total dose at an optimal dose of 0.5 mg/kg/injection at 1 day schedule.; type: functional, Mus musculus
Summary of the method: (§1)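 L1210 leukemia, maintained in DBA/2 mice, was given ip as 10⁵ cells on day 0 to F1 hybrid or strain-of-origin mice over 18 g, in groups of 8. Dosing was ip from day 1, and mortality was checked daily. Median day of death counts dying mice only. %ILS = 100×(treated − control median day of death)/control median. Tumor-free survivors were counted on day 60. Weight change is g/mouse at nadir.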

[10] = test system: L1210; test: Compound was evaluated in vivo for antitumor activity after intraperitoneal administration against L1210(935) for median day of death at an optimal dose of 0.125 mg/kg/injection at 1,4,7,11day schedule.; type: functional, Mus musculus; summary of the method: as §1
[11] = test system: L1210; test: Compound was evaluated in vivo for antitumor activity after intraperitoneal administration against L1210(935)for change in body weight at an optimal dose of 0.5 mg/kg/injection at 1 day schedule.; type: functional, Mus musculus; summary of the method: as §1
[12] = test system: P388; test: Compound was evaluated in vivo for antitumor activity after intraperitoneal administration against P388/L-PAM(12) for median day of death at an optimal dose of 0.75 mg/kg/injection; type: functional, Mus musculus
[13] = test system: P388; test: Compound was evaluated in vivo for antitumor activity after intraperitoneal administration against P388/L-PAM(12) for total dose at an optimal dose of 0.75 mg/kg/injection; type: functional, Mus musculus
[14] = test system: P388; test: Compound was evaluated in vivo for antitumor activity after intraperitoneal administration against P388 (1303) for change in body weight at an optimal dose of 0.75 mg/kg/injection; type: functional, Mus musculus
[15] = test system: P388; test: Compound was evaluated in vivo for antitumor activity after intraperitoneal administration against P388/L-PAM(14) for % increase in life span at an optimal dose of 0.5 mg/kg/injection at one day schedule.; type: functional; details: Mus musculus, P388, ip, 24 h
[16] = test system: P388; test: Compound was evaluated in vivo for antitumor activity after intraperitoneal administration against P388/L-PAM(14) for median day of death at an optimal dose of 0.125 mg/kg/injection at 1,4,7,11 day schedule.; type: functional, Mus musculus
[17] = test system: P388; test: Compound was evaluated in vivo for antitumor activity after intraperitoneal administration against P388/L-PAM(14) for mortality range at an optimal dose of 0.125 mg/kg/injection at 1,4,7,11 day schedule.; type: functional, Mus musculus
[18] = test system: P388; test: Compound was evaluated in vivo for antitumor activity after intraperitoneal administration against P388/L-PAM(14) for tumor free survivors at an optimal dose of 0.4 mg/kg/injection at 1,2,3,4 day schedule.; type: functional, Mus musculus
[19] = test system: P388; test: Compound was evaluated in vivo for antitumor activity after intraperitoneal administration against P388/L-PAM(12) for tumor free survivors at an optimal dose of 0.75 mg/kg/injection; type: functional, Mus musculus
[20] = test system: P388; test: Compound was evaluated in vivo for antitumor activity after intraperitoneal administration against P388/L-PAM(14) for mortality range at an optimal dose of 0.4 mg/kg/injection at 1,2,3,4 day schedule.; type: functional, Mus musculus
[21] = test system: P388; test: Compound was evaluated in vivo for antitumor activity after intraperitoneal administration against P388 (1303) for tumor free survivors at an optimal dose of 0.75 mg/kg/injection on day 60; type: functional, Mus musculus
[22] = test system: P388; test: Compound was evaluated in vivo for antitumor activity after intraperitoneal administration against P388/L-PAM(14) for change in body weight at an optimal dose of 0.25 mg/kg/injection at 1,4,7,11 day schedule.; type: functional, Mus musculus
[23] = test system: P388; test: Compound was evaluated in vivo for antitumor activity after intraperitoneal administration against P388/L-PAM(14) for change in body weight at an optimal dose of 0.5 mg/kg/injection at 1,4,7,11 day schedule.; type: functional, Mus musculus
[24] = test system: P388; test: Compound was evaluated in vivo for antitumor activity after intraperitoneal administration against P388/L-PAM(14) for % increase in life span at an optimal dose of 0.25 mg/kg/injection at 1,4,7,11 day schedule.; type: functional; details: Mus musculus, P388, ip
[25] = test system: P388; test: Compound was evaluated in vivo for antitumor activity after intraperitoneal administration against P388 (1313) for tumor free survivors at an optimal dose of 0.25 mg/kg/injection; type: functional, Mus musculus
[26] = test system: P388; test: Compound was evaluated in vivo for antitumor activity after intraperitoneal administration against P388 (1313) for median day of death at an optimal dose of 0.4 mg/kg/injection; type: functional, Mus musculus
[27] = Compound was evaluated in vivo for antitumor activity against colon adenocarcinoma 38 after injecting the compound intravenously for optimal dose; type: functional, Mus musculus
[28] = Compound was evaluated in vivo for antitumor activity against mammary adenocarcinoma 16/C after injecting the compound intravenously for total dose.; type: functional, Mus musculus
Summary of the method: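 30-60 mg tumor fragments implanted sc by trocar on day 0 into C57Bl/6-derived hosts (B16) or C3H/He-derived hosts (16/C). Drug given iv on days 6, 9 and 13 (B16) or 6, 9 and 12 (16/C), 10 mice per group. Tumors measured by caliper. T/C % taken from median tumor burden of treated vs control groups on day 15 (B16) or day 14 (16/C). Body weight change per mouse recorded at nadir.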

[29] = Compound was evaluated in vivo for antitumor activity against Lewis Lung cercinoma after injecting the compound intravenously for total dose.; type: functional, Mus musculus
Summary of the method: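 Lewis lung carcinoma: 10^6 cells implanted im into C57Bl/6-derived hosts. Drug given iv on days 5, 9 and 13, 10 mice per group. Median tumor burden and weight nadir recorded. Survivors were killed on day 19, and their lungs were fixed in Fekete solution so that macroscopic metastases could be counted.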

Q: For CN(C)CCCNc1ncnc2c1C(=O)C(N1CC1)=C(N1CC1)C2=O, which Total dose [1] is on record?
A: 1.2 mg/kg

Q: What about the Tumor burden [2] of the same compound?
A: 27 mg

Q: What about the Tumor burden [3] of the same compound?
A: 27.8

Q: And the “Change in body weight” value [4]?
A: 0.6 g mouse-1

Q: What about the T/C [5] of the same compound?
A: 0%

Q: What about the IC50 [6] of the same compound?
A: 0.00102 µg/mL and 2.7 nM

Q: What about the T/C [7] of the same compound?
A: 58%

Q: And the Toxicity [8]?
A: 0

Q: What about the Total dose [9] of the same compound?
A: 0.5 mg/kg

Q: And the “Median day of death” value [10]?
A: 13

Q: And the “Change in body weight” value [11]?
A: 0.3 g mouse-1

Q: What about the “Median day of death” value [12] of the same compound?
A: 15.5

Q: And the Optimal dose [13]?
A: 0.75 mg/kg

Q: And the “Change in body weight” value [14]?
A: 3.2 g mouse-1

Q: And the ILS at 0.5 mg/kg [15]?
A: 28%

Q: And the “Median day of death” value [16]?
A: 15.5

Q: What about the Mortality [17] of the same compound?
A: 27 days

Q: What about the Survivors [18] of the same compound?
A: 0

Q: What about the Survivors [19] of the same compound?
A: 0

Q: What about the Mortality [20] of the same compound?
A: 27 days

Q: And the Survivors [21]?
A: 0

Q: What about the “Change in body weight” value [22] of the same compound?
A: 0.9 g mouse-1

Q: What about the “Change in body weight” value [23] of the same compound?
A: 0.7 g mouse-1

Q: And the ILS at 0.25 mg/kg [24]?
A: 18%

Q: And the Survivors [25]?
A: 0

Q: What about the “Median day of death” value [26] of the same compound?
A: 23

Q: And the Optimal dose [27]?
A: 0.25 mg/kg

Q: And the Total dose [28]?
A: 1.2 mg/kg and 0.6 mg/kg

Q: And the Total dose [29]?
A: 1.2 mg/kg and 0.6 mg/kg
